Test [1] concerns MDA-MB-435. Briefly: Cytotoxicity against human MDA-MB-435 cells assessed as growth inhibition at 100 uM after 72 hrs by MTT assay.
Test [2] concerns the target DNA topoisomerase 2-alpha (Homo sapiens) (UniProt P11388). Briefly: Inhibition of recombinant human DNA topoisomerase 2-alpha assessed as supression of kDNA decatenation at 100 uM after 30 mins by agarose gel electrophoresis. In a few lines:
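ATP-dependent decatenation assay: 0.20 µg kDNA with 2 units Topo IIα at 37 °C for 30 min, 20 µL. Buffer: 50 mM Tris pH 8.0, KCl, 10 mM MgCl₂, 0.5 mM ATP, 0.5 mM DTT, 30 µg/mL BSA. Stopped with 10% SDS. Agarose gel scored for kDNA versus released minicircles.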

The species entered for another test is Bos taurus. Briefly: Inhibition of calf thymus DNA topoisomerase 1-mediated relaxation of supercoiled pBR322 DNA at 100 uM after 30 mins by Agarose gel electrophoresis. In a few lines: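 Relaxation assay with 0.5 µg supercoiled pBR322 and 1 unit calf thymus Topo I, 20 µL. Buffer: 10 mM Tris–HCl pH 7.9, 150 mM NaCl, 0.1% BSA, 1 mM spermidine, 5% glycerol. Incubated 37 °C for 30 min; stopped with sarcosyl stop solution. 1% agarose gel, 5 V/cm, 2 h, TAE; ethidium bromide stain (0.5 µg/mL), UV. DMSO stocks. At least duplicate.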

Test [3] concerns the target DNA topoisomerase 2-alpha (Homo sapiens) (UniProt P11388). Briefly: Inhibition of recombinant human DNA topoisomerase 2-alpha-mediated relaxation of supercoiled pBR322 DNA at 100 uM after 30 mins by Agarose gel electrophoresis. In a few lines: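 Relaxation assay with 0.5 µg supercoiled pBR322 and 1 unit recombinant human Topo IIα, 20 µL. Incubated 30 min at 30 °C; stopped with 7 mM EDTA. 1% agarose gel, 5 V/cm, 2 h, TAE; ethidium bromide stain, UV. DMSO stocks. At least duplicate.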

In test [4] the test system is Calf thymus DNA. Briefly: Induction of DNA intercalation activity of calf thymus DNA topoisomerase 1 assessed as unwinding of pBR322 DNA at 2 ug/ml after 30 mins by Agarose gel electrophoresis. The test is classed as nucleic-acid assay. The following applies: Bos taurus. An outline of the steps:
(§1)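 Relaxed pBR322 made by treating supercoiled plasmid with excess Topo I (10 units), then proteinase K digestion at 37 °C, phenol-chloroform extraction and ethanol precipitation. Relaxed DNA incubated with compound at 37 °C for 30 min; stopped with gel loading buffer. Run on 1% agarose, TAE, 5 V/cm for 2 h; stained with ethidium bromide 0.5 µg/mL, viewed under UV.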

Test [5] deals with MDA-MB-435. Briefly: Induction of DNA damage in human MDA-MB-435 cells assessed as phosphorylation of ATM at Ser1981 at 10 uM after 12 hrs by Western blotting analysis. The class given is functional, cell-based. An outline of the steps:
(§2)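 Treated MDA-MB-435 cells lysed in ice-cold Tris-HCl pH 7.4 buffer with Triton, phosphatase and protease inhibitors. Lysates clarified, boiled in SDS loading buffer, run on 8-12% SDS-PAGE and blotted. Membranes blocked in 5% skim milk, probed with primary antibodies, then peroxidase secondaries with ECL detection. β-actin as loading control.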

Test [6] has as its system MDA-MB-435. Briefly: Induction of DNA damage in human MDA-MB-435 cells assessed as phosphorylation of p53 at Ser15 at 10 uM after 12 hrs by Western blotting analysis. The class given is functional, cell-based. In a few lines: as §2
A general note: A western blot detects proteins with antibodies after separation by electrophoresis.

The test system of test [7] is MDA-MB-435. Briefly: Induction of DNA damage in human MDA-MB-435 cells assessed as phosphorylation of H2AX at Ser139 at 10 uM after 12 hrs by Western blotting analysis. The class given is functional, cell-based. An outline of the steps:
as §2

Test [8] concerns Calf thymus DNA. Briefly: Induction of DNA intercalation activity of calf thymus DNA topoisomerase 1 assessed as unwinding of pBR322 DNA at 100 uM after 30 mins by Agarose gel electrophoresis. The test is classed as nucleic-acid assay. The following applies: Bos taurus. In a few lines:
as §1

The test system of test [9] is Calf thymus DNA. Briefly: Induction of DNA intercalation activity of calf thymus DNA topoisomerase 1 assessed as unwinding of pBR322 DNA at 10 ug/ml after 30 mins by Agarose gel electrophoresis. The class given is nucleic-acid assay. The conditions noted are these: Bos taurus. An outline of the steps: as §1
Test [10] relates to MDA-MB-435. Briefly: Cytotoxicity against human MDA-MB-435 cells assessed as growth inhibition after 72 hrs by MTT assay. The test is classed as functional, cell-based. In a few lines: (§3)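 MTT assay: cells treated in triplicate with a range of concentrations for 72 h at 37 °C, 5% CO2. Medium replaced, MTT (5 mg/mL) added for 4 h, then SDS/isobutanol/HCl solubiliser overnight. Absorbance read at 590 nm. Inhibition calculated against control and blank wells; IC50 is concentration giving 50% growth inhibition; three independent experiments.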
(In general: Formazan colour is commonly taken as a measure of viable cells.)

The test system of another test is A549. Briefly: Cytotoxicity against human A549 cells assessed as growth inhibition after 72 hrs by MTT assay. The test is classed as functional, cell-based. An outline of the steps:
as §3

The next test relates to LNCaP. Briefly: Cytotoxicity against human LNCAP cells assessed as growth inhibition after 72 hrs by MTT assay. The test is classed as functional, cell-based. An outline of the steps: as §3

This is an account of results in ChEMBL document CHEMBL2424614, “A novel p-terphenyl derivative inducing cell-cycle arrest and apoptosis in MDA-MB-435 cells through topoisomerase inhibition” (Eur J Med Chem, 2013).

Structures are written as SMILES. Calls of active or inactive are those of the source. The calls are words filed in the database; no cut-off is given here.

Sequence of DNA topoisomerase 2-alpha (Homo sapiens) (P11388 whole entry): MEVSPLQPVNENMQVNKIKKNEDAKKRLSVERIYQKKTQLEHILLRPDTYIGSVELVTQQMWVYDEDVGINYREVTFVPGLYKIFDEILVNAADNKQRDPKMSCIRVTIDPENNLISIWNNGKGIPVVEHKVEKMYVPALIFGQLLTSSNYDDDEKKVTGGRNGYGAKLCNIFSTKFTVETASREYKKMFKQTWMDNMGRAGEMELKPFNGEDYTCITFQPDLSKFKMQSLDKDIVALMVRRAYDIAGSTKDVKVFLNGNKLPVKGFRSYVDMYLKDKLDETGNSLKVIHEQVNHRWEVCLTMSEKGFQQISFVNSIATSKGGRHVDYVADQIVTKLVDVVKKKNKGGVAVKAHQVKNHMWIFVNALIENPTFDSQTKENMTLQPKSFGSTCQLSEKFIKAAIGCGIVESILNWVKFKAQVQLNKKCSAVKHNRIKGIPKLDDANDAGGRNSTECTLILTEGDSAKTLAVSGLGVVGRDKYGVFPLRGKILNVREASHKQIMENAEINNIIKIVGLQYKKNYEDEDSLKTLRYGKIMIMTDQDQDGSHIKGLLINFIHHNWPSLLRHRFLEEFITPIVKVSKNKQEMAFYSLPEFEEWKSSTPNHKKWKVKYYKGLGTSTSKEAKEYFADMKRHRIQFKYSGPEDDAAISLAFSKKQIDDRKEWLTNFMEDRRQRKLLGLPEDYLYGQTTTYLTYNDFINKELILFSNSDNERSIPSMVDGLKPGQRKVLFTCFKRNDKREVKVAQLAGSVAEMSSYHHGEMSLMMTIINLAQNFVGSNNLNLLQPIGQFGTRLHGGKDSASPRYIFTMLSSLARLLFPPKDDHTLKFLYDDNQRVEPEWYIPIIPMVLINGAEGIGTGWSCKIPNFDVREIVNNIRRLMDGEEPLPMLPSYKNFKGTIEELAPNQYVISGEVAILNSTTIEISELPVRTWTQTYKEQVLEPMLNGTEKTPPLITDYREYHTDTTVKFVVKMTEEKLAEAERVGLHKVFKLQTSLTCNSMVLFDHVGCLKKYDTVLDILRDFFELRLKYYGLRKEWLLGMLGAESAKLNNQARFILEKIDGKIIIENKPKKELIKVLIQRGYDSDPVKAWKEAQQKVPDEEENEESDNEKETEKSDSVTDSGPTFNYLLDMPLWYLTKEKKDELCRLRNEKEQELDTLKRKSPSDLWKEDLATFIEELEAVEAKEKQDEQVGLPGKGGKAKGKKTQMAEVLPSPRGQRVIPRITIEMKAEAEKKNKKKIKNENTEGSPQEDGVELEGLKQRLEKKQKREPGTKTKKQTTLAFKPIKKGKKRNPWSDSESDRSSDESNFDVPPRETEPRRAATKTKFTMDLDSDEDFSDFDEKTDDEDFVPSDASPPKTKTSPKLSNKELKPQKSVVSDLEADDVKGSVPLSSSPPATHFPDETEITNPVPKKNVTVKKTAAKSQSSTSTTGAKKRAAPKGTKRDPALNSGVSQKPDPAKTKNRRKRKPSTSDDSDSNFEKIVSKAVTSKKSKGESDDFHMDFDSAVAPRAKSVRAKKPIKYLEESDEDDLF

In the case of `COc1ccc(-c2ccc(-c3ccc(OC)c(OC)c3)c(OC)c2)cc1`, the outcome in the test on MDA-MB-435 [1] was inactive. Moreover, the inhibition entry (in test [2]; in the test listed under Bos taurus; in [3]) was “inactive” each time.
For the compound `CC[n+]1c(-c2ccccc2)c2cc(N)ccc2c2ccc(N)cc21`, in the test with Calf thymus DNA [4], the outcome was Active.
For the compound `COc1cc([C@@H]2c3cc4c(cc3[C@@H](O[C@@H]3O[C@@H]5CO[C@@H](C)O[C@H]5[C@H](O)[C@H]3O)[C@H]3COC(=O)[C@H]23)OCO4)cc(OC)c1O`, the result in the test on MDA-MB-435 [5], in the test on MDA-MB-435 [6] and in the test with MDA-MB-435 [7] was Active.
With `COc1ccc(-c2cc(OC)c(-c3ccc(OC)c(OC)c3)c(OC)c2)cc1`, the result in the test on MDA-MB-435 [1] was inactive. Also, the inhibition entry (in test [2]; in the test filed under Bos taurus; in test [3]) was “inactive” each time.
Consider `CC[C@@]1(O)C(=O)OCc2c1cc1n(c2=O)Cc2cc3c(O)cccc3nc2-1`, for which the inhibition entry in the test filed under Bos taurus was “Active”. The outcome in the test with Calf thymus DNA [8] was inactive.
As for `CC[N+](C)(CC)CCC[n+]1c(-c2ccccc2)c2cc(N)ccc2c2ccc(N)cc21`, in the test with Calf thymus DNA [9], the result was Active.
For the compound `Oc1ccc(-c2ccc(-c3ccc(O)c(O)c3)c(O)c2)cc1`, the inhibition result in test [2] is “Active”. Further, the inhibition result in the test listed under Bos taurus was “inactive”. In addition, the “growth inhibition (GI)” value in the test on MDA-MB-435 [10], with A549 and with LNCaP was “Active” in each case.
As for `Oc1ccc(-c2ccc(-c3ccc(O)c(O)c3)c(O)c2O)cc1`, the inhibition entry in test [2] was “Active”. Moreover, the inhibition result in the test filed under Bos taurus is “inactive”. Besides, the “growth inhibition (GI)” value with MDA-MB-435 [10], in the test with A549 and in the test with LNCaP was “Active” in each case.
Turning to `COc1ccc(-c2ccc(-c3ccc(O)cc3)c(OC)c2OC)cc1OC`, the inhibition entry (in test [2]; in the test filed under Bos taurus; in test [3]) was “inactive” throughout.
On to `COc1ccc(-c2ccc(-c3ccc(O)cc3)cc2)cc1OC`, for which the inhibition result (in test [2]; in the test filed under Bos taurus; in test [3]) was “inactive” throughout.
Consider `Oc1ccc(-c2cc(O)c(-c3ccc(O)c(O)c3)c(O)c2)cc1`, for which the inhibition result (in [2]; in the test listed under Bos taurus) was “Active” in each case. The “growth inhibition (GI)” value in the test with MDA-MB-435 [10], with A549 and in the test with LNCaP was “Active” in each case.
